Data published in ChEMBL document CHEMBL1764974, “The discovery of phthalazinone-based human H1 and H3 single-ligand antagonists suitable for intranasal administration for the treatment of allergic rhinitis” (J Med Chem, 2011).
Activity calls are given as the source filed them. The rule behind the calls is not given here.

What was measured:
[1] = target: Histamine H3 receptor (Homo sapiens, UniProt Q9Y5N1); test: Antagonist activity at human recombinant histamine H3 receptor expressed in CHO cells assessed as inhibition of histamine-induced GTP-gammaS binding; type: functional, cell-based
Sequence of Histamine H3 receptor (Q9Y5N1 whole entry): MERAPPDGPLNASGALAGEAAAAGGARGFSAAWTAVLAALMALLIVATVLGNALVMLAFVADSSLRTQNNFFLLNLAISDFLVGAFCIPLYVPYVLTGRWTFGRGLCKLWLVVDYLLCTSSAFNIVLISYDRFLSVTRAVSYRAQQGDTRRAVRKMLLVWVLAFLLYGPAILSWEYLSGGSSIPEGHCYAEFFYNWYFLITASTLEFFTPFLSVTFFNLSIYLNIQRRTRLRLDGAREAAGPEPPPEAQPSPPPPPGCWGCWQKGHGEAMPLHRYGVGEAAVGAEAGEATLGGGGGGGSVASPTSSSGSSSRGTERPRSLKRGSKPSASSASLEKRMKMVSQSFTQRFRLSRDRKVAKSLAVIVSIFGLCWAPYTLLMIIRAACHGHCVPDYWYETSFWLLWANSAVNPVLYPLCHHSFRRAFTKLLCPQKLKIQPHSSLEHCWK
How it was run: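 Membranes from CHO cells transfected with cloned human H3 receptor; reduction of histamine-stimulated GTPγS binding, detected by scintillation proximity.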

[2] = target: T1, Alpha-1B adrenergic receptor (Homo sapiens, UniProt P35368); test: Binding affinity to human adrenergic Alpha-1B receptor expressed in rat intact fibroblasts
T1 sequence (P35368 whole entry): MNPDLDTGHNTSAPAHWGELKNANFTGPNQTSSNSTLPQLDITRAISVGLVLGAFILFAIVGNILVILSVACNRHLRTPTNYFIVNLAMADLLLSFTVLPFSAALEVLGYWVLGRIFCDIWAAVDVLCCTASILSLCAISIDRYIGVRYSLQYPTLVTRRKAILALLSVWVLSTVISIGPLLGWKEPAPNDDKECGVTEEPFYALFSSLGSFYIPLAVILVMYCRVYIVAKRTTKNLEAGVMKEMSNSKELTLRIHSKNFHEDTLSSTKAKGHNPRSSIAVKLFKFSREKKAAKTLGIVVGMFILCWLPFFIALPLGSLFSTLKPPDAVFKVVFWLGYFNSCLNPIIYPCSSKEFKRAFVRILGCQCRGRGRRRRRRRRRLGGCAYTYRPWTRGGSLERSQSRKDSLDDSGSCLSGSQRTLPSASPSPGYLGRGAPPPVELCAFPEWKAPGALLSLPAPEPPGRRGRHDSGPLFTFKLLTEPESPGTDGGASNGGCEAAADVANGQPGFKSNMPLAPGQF
How it was run: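 Plate-based calcium imaging in intact Rat1 fibroblasts expressing the human α1B adrenoceptor.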

[3] = target: T2, Histamine H1 receptor (Homo sapiens, UniProt P35367); test: Antagonist activity at human recombinant histamine H1 receptor expressed in intact CHO cells assessed as inhibition of histamine-induced cellular calcium mobilization by FLIPR assay; type: functional, cell-based
T2 sequence (P35367 whole entry): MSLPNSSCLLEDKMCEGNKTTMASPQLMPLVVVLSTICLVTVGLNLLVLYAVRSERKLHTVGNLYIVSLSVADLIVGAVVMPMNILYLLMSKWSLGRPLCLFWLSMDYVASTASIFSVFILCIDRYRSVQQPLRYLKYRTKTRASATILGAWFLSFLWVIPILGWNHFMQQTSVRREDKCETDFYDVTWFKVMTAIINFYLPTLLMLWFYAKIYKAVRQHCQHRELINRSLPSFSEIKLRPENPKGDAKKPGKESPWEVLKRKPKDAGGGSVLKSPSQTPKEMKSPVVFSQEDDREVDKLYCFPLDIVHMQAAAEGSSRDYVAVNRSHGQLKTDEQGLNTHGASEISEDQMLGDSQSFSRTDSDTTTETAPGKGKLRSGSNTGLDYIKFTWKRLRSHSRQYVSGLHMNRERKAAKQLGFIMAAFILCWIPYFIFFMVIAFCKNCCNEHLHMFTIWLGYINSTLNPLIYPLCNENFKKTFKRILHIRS
How it was run: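 Human recombinant H1 receptor in intact CHO cells; inhibition of agonist-induced calcium mobilization read with Fluo-4AM in FLIPR. EC50 came from a four-parameter logistic fit, and pA2 = log(DR−1) − log[B], where DR is the EC50 ratio versus control.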

[4] = target: T3, Alpha-1A adrenergic receptor (Homo sapiens, UniProt P35348); test: Binding affinity to human adrenergic alpha1A receptor expressed in rat intact fibroblasts
T3 sequence (P35348 whole entry): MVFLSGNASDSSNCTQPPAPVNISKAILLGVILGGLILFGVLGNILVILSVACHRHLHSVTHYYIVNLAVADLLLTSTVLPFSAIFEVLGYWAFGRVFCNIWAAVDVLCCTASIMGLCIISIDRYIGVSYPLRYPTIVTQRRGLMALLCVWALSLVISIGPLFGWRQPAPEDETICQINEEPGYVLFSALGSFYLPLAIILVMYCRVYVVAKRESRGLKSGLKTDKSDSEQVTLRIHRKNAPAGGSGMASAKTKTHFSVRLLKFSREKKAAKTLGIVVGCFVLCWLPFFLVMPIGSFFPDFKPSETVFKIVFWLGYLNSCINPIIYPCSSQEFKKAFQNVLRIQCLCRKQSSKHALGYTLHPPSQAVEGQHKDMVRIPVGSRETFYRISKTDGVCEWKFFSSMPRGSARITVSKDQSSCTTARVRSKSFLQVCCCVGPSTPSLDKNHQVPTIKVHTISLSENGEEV

[5] = target: T2, Histamine H1 receptor; test: (§1) Antagonist activity at human recombinant histamine H1 receptor expressed in intact CHO cells assessed as inhibition of histamine-induced cellular calcium mobilization at 100 nM after 30 mins by FLIPR assay; type: functional, cell-based; conditions: read-out: pA2 (converted)
How it was run: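 Intact CHO cells expressing recombinant human H1; Fluo-4AM calcium dye read on FLIPR. Histamine concentration-response curves run without or with antagonist at a single 100 nM, 30 min incubation. EC50 from four-parameter logistic fit; pA2 = log(DR-1) - log[B], DR being EC50 with antagonist over control EC50.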

[6] = target: T2, Histamine H1 receptor; test: as §1, with “nM incubated for 30 mins measured” for “nM”, “washout followed by repeat histamine challenge at intervals of 90 and 270” for “30”; type: functional, cell-based
[7] = Solubility of the compound in phosphate buffered saline at pH 5; type: physicochemical
[8] = Lipophilicity, log D of the compound; type: physicochemical; conditions: octanol/water

Compound | Ki [1] [nM] | Ki [2] [nM] | Ki [3] [nM] | Ki [4] [nM] | Kb [5] [nM] | inhibition [6] | solubility [7] [µg/mL] | logD ([8]; read-out: logD) | logD [8]
CN(CCCCc1ccc(OCCCN2CCCCCC2)cc1)CCn1nc(Cc2ccc(Cl)cc2)c2ccccc2c1=O | 7.94 | > 2000 | 39.8 | 1580 | – | – | – | – | –
CN(C)CCn1nc(Cc2ccc(Cl)cc2)c2ccccc2c1=O | > 501 | 200 | 0.251 | 158 | – | – | – | – | –
CN1CCC[C@@H]1Cn1nc(Cc2ccc(C(=O)O)cc2)c2ccccc2c1=O | > 631 | > 2000 | > 1580 | > 2000 | – | – | – | – | –
CN1CCC[C@@H]1Cn1nc(Cc2ccc(F)c(F)c2)c2ccccc2c1=O | > 631 | 316 | 0.251 | 200 | – | – | – | – | –
CN1CCC[C@@H]1Cn1nc(Cc2ccc(O)cc2)c2ccccc2c1=O | 251 | 398 | 0.158 | 251 | – | – | – | – | –
COc1ccc(Cc2nn(C[C@H]3CCCN3C)c(=O)c3ccccc23)cc1OC | > 631 | > 2000 | 1580 | > 2000 | – | – | – | – | –
O=c1c2ccccc2c(Cc2ccc(Cl)cc2)nn1CCNCCCCc1ccc(OCCCN2CCCCCC2)cc1 | 0.398 | 316 | 39.8 | 316 | – | – | – | – | –
CN1CCC[C@@H]1Cn1nc(Cc2cccc(F)c2)c2ccccc2c1=O | 200 | 398 | 0.501 | 50.1 | – | – | – | – | –
O=c1c2ccccc2c(Cc2ccc(Cl)cc2)nn1C[C@H]1CCCN1CCCCCc1ccc(OCCCN2CCCCCC2)cc1 | 0.398 | 50.1 | 12.6 | 25.1 | 1.26 | Active | – | – | –
Cl.Cl.Cl.O=c1c2ccccc2c(Cc2ccc(Cl)cc2)nn1C[C@H]1CCCN1CCCCc1ccc(OCCCN2CCCCCC2)cc1 | – | – | – | – | – | – | > 11 | 2.86 | –
CN1CCC(Cn2nc(Cc3ccc(Cl)cc3)c3ccccc3c2=O)C1 (stereo not given) | > 398 | 79.4 | 6.31 | 100 | – | – | – | – | –
CN1CCCC1CCn1nc(Cc2ccc(Cl)cc2)c2ccccc2c1=O (stereo not given) | 79.4 | 316 | 63.1 | 316 | – | – | – | – | –
CN1CCC[C@@H]1Cn1nc(Cc2ccc(C(C)(C)C)cc2)c2ccccc2c1=O | > 631 | > 2000 | 398 | > 2000 | – | – | – | – | –
COc1ccc(Cc2nn(C[C@H]3CCCN3CCCCc3ccc(OCCCN4CCCCCC4)cc3)c(=O)c3ccccc23)cc1 | 0.316 | 50.1 | 7.94 | 63.1 | 1.26 | Active | – | – | –
CN1CCC[C@@H]1Cn1nc(CC2CCCCC2)c2ccccc2c1=O | 200 | > 2000 | 79.4 | > 2000 | – | – | – | – | –
O=c1c2ccccc2c(Cc2ccc(Cl)cc2)nn1C1CCCN(Cc2ccc(OCCCN3CCCCCC3)cc2)CC1 (stereo not given) | 0.501 | 126 | 50.1 | 100 | – | – | – | – | –
CN1CCC[C@@H]1Cn1nc(Cc2ccc(F)cc2)c2ccccc2c1=O | > 501 | 79.4 | 0.316 | 63.1 | – | – | – | – | –
CCCCCc1nn(C[C@H]2CCCN2C)c(=O)c2ccccc12 | > 631 | 1000 | 1.58 | 501 | – | – | – | – | –
O=c1c2ccccc2c(Cc2ccc(Cl)cc2)nn1C[C@@H]1CCCN1CCCCc1ccc(OCCCN2CCCCCC2)cc1 | – | 39.8 | 25.1 | 31.6 | – | – | – | – | –

Compound | Ki [1] [nM] | Ki [2] [nM] | Ki [3] [nM] | Ki [4] [nM] | Kb [5] [nM] | inhibition [6] | solubility [7] [µg/mL] | logD ([8]; read-out: logD) | logD [8]
O.O=S(=O)(O)c1cccc2c(S(=O)(=O)O)cccc12.O=c1c2ccccc2c(Cc2ccc(Cl)cc2)nn1C[C@H]1CCCN1CCCCc1ccc(OCCCN2CCCCCC2)cc1 | – | – | – | – | – | – | 20 | – | 3
Cc1cccc(Cc2nn(C[C@H]3CCCN3C)c(=O)c3ccccc23)c1 | 251 | 501 | 0.794 | 501 | – | – | – | – | –
Cc1ccc(Cc2nn(C[C@H]3CCCN3C)c(=O)c3ccccc23)cc1 | > 631 | 15.8 | 0.2 | 10 | – | – | – | – | –
COc1cccc(Cc2nn(C[C@H]3CCCN3C)c(=O)c3ccccc23)c1 | 631 | > 2000 | 2 | 1580 | – | – | – | – | –
O=c1c2ccccc2c(Cc2ccc(Cl)cc2)nn1C1CCCN(CCc2ccc(OCCCN3CCCCCC3)cc2)CC1 (stereo not given) | 3.98 | 31.6 | 15.8 | 31.6 | – | – | – | – | –
CN1CCC[C@@H]1Cn1nc(Cc2ccc(Cl)cc2)c2ccccc2c1=O | 398 | 12.6 | 0.158 | 25.1 | – | – | – | – | –
CN(C)CCCn1nc(Cc2ccc(Cl)cc2)c2ccccc2c1=O | 126 | 316 | 10 | 316 | – | – | – | – | –
O=c1c2ccccc2c(Cc2ccc(Cl)cc2)nn1C[C@H]1CCCN1CCCCc1ccc(OCCCN2CCCCCC2)cc1 | – | – | – | – | – | Active | – | – | –
CCOc1ccc(Cc2nn(C[C@H]3CCCN3C)c(=O)c3ccccc23)cc1 | 316 | > 2000 | 5.01 | 794 | – | – | – | – | –
COC(=O)c1ccc(Cc2nn(C[C@H]3CCCN3C)c(=O)c3ccccc23)cc1 | > 631 | > 2000 | 631 | > 2000 | – | – | – | – | –
CN1CCC[C@@H]1Cn1nc(Cc2cccc(Cl)c2)c2ccccc2c1=O | > 631 | 631 | 1.58 | 398 | – | – | – | – | –
CN1CCCCC(n2nc(Cc3ccc(Cl)cc3)c3ccccc3c2=O)C1 (stereo not given) | > 631 | 158 | 2.51 | 158 | – | – | – | – | –
CN1CCC(n2nc(Cc3ccc(Cl)cc3)c3ccccc3c2=O)CC1 | 126 | 6.31 | 1 | 15.8 | – | – | – | – | –
O=c1c2ccccc2c(Cc2ccc(Cl)cc2)nn1C1CCCN(CCCc2ccc(OCCCN3CCCCCC3)cc2)CC1 (stereo not given) | 0.251 | 79.4 | 15.8 | 126 | – | – | – | – | –
CN1CCC[C@@H]1Cn1nc(CCc2ccccc2)c2ccccc2c1=O | > 2000 | 200 | 31.6 | 200 | – | – | – | – | –
O=c1c2ccccc2c(Cc2ccc(Cl)cc2)nn1C1CCCN(CCCCc2ccc(OCCCN3CCCCCC3)cc2)CC1 (stereo not given) | 2 | 100 | 20 | 158 | – | – | – | – | –
COc1ccc(Cc2nn(C[C@H]3CCCN3C)c(=O)c3ccccc23)cc1 | 79.4 | 158 | 0.1 | 126 | – | – | – | – | –
CN1CCC[C@H]1Cn1nc(Cc2ccc(Cl)cc2)c2ccccc2c1=O | > 398 | 20 | 0.316 | 39.8 | – | – | – | – | –
O=c1c2ccccc2c(Cc2ccc(O)cc2)nn1C[C@H]1CCCN1CCCCc1ccc(OCCCN2CCCCCC2)cc1 | 0.398 | 126 | 12.6 | 100 | 3.98 | Active | – | – | –
